Laboratory results taken from PMC3511619 (Journal of ethnopharmacology, 2012).

Tests used:
HCV NS5B = HCV NS5B (Hepatitis C virus genotype 1b, UniProt P26663); test: RdRp assay; format: biochemical; details: for IC50, inhibition of NS5B RdRp activity in vitro: single isolates; for IC90: read-out: IC90, RdRp activity of HCV NS5B
[1] = test system: HCV subgenomic replicon (HCV RNA) in MH14 cells; test: Quantitation of HCV RNA by RT-PCR in MH14 cells; format: cell-based, Hepatitis C virus; details: for inhibition of HCV RNA replication: 500 μM; for HCV replication reduced: 100 μM
In short: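 MH14 cells carrying a stable HCV subgenomic replicon were kept at 37 °C, 5% CO2 in DMEM with 10% FBS, penicillin/streptomycin, glutamine and 300 μg/ml G418. Cells were grown 60 h with or without test compound dissolved in DMSO. Total RNA was TRIzol-extracted. HCV RNA was reverse-transcribed with an HCV-specific primer and PCR-amplified for 25 cycles (1 min each at 94, 52, 72 °C). GAPDH mRNA served as internal control.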

MH14 cells = test: MTT assay; details: for effect on cell growth / influence on cell viability / toxicity: 48 h, MH14 cells; for influence on cell viability: 2 μM and 10 μM; for toxicity: 50 μM and 100 μM
[2] = test system: p53 expression in peripheral blood mononuclear cells (PBMC); test: p53 expression in peripheral blood mononuclear cells; format: cell-based
HCV NS5B (CΔ21) = HCV NS5B (CΔ21) (Hepatitis C virus genotype 1b, UniProt P26663); test: Fluorescence quenching binding assay; details: for time to binding equilibrium with NS5B (fluorescence quenched): data not shown
[3] = test system: tumor suppressor protein, p53; test: p53 expression; format: cell-based; details: cells not given
[4] = test system: HCV subgenomic replicon (NS5B, NS5A expression) in MH14 cells; format: cell-based, Hepatitis C virus; details: for viral replication reduced (first statement, Fig. 4 B, C): cell culture system; for inhibition at 100 µM: Hepatitis C virus, MH14, read-out: inhibition of NS5B
In short: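 MH14 cells with stably replicating HCV subgenomic replicon, grown at 37 °C, 5% CO2 in DMEM with 10% FBS, penicillin/streptomycin, glutamine and 300 μg/ml G418. Cells were exposed to DMSO-dissolved test compound for 48 h, washed, lysed in SDS buffer, boiled, and clarified. Blots were probed with anti-NS5B, NS5A or actin (1:500, overnight, 4 °C), then HRP secondary (1:5,000, 1 h). Chemiluminescent detection used β-actin as the loading control.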

| Compound | IC50 (HCV NS5B) [µM] | inhibition of HCV RNA replication [1] | effect on cell growth (MH14 cells) | IC50, inhibition of NS5B RdRp activity in vitro (HCV NS5B) | effect on p53 expression [2] | Kd (HCV NS5B (CΔ21)) [µM] | time to binding equilibrium with NS5B (fluorescence quenched) (HCV NS5B (CΔ21)) [min] | IC90 (HCV NS5B) [µM] | HCV replication inhibited, judged by HCV RNA level ([1]; 50 μM) [%] | HCV replication reduced [1] | effect on tumor suppressor protein p53 [3] | cytotoxicity in MH14 cell (MH14 cells) | viral replication reduced (first statement, Fig. 4 B, C) ([4]; 50 μM) [%] | inhibition at 100 µM [4] [%] | HCV replication inhibited, judged by HCV RNA level ([1]; 10 μM) [%] | influence on cell viability (MH14 cells) | toxicity (MH14 cells) | inhibition of NS5B expression ([4]; 10 μM, MH14 cells, 48 h) [%] | NS5B expression by Western blot ([4]; 50 μM, MH14 cells, 48 h) |
| --- | --- | --- | --- | --- | --- | --- | --- | --- | --- | --- | --- | --- | --- | --- | --- | --- | --- | --- | --- |
| O=C(O)c1ccc(O)c(O)c1 [Compound 1, 3,4-dihydroxybenzoic acid] | 400 | inhibited HCV RNA replication only at very high concentrations | enhanced cellular proliferation |  |  |  |  |  |  |  |  |  |  |  |  |  |  |  |  |
| O=C(O)c1ccc(O)cc1 [Compound 2, 4-hydroxybenzoic acid] |  | inhibited HCV RNA replication only at very high concentrations | enhanced cellular proliferation | did not inhibit |  |  |  |  |  |  |  |  |  |  |  |  |  |  |  |
| O=c1cc(-c2ccc(O)c(O)c2)oc2cc(O)cc(O)c12 [Compound 3, luteolin] | 11.3 |  |  |  | no effect | 31.5 | ≤ 1 | 52 | 50 | approximately 80% | strongly up-regulate | comparable high cytotoxicity | ~50 | > 90 |  |  |  |  |  |
| COc1cc(O)c2c(c1)oc(=O)c1c3cc(O)c(O)cc3oc21 [Compound 4, wedelolactone] | 7.7 |  |  | indistinguishable |  | 24.3 | ≤ 1 | 32 | 80 |  |  |  |  |  | 30 | no influence on cell viability | toxic | > 80 | could not detect the expression of NS5B |
| O=c1cc(-c2ccc(O)cc2)oc2cc(O)cc(O)c12 [Compound 5, apigenin] | 175 |  |  |  | no effect | 122 | ≤ 1 |  | 50 | ~90% | strongly up-regulate | comparable high cytotoxicity | ~50 | > 90 |  | no influence on cell viability | toxic |  |  |
